# Data as given in ChEMBL document CHEMBL4038284, “Synthesis of novel quinoline-based 4,5-dihydro-1H-pyrazoles as potential anticancer, antifungal, antibacterial and antiprotozoal agents” (Eur J Med Chem, 2017).
# Calls of active or inactive are those of the source. No cut-off for these calls is given here.
# How the values were obtained:
# CCRF-CEM = assay: Growth inhibition of human CCRF-CEM cells at 10 uM incubated for 48 hrs by sulforhodamine B assay; format: functional, cell-based
# How it was run: (§1)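 NCI 60-cell-line screen at a single 10 µM dose. Cells in RPMI-1640 with 5% FBS and 2 mM L-glutamine, pre-incubated 24 h, then treated for 48 h at 37 °C. TCA fixation, sulforhodamine B staining, absorbance at 515 nm. Percentage growth calculated against time-zero and untreated controls.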
# 786-0 = assay: Growth inhibition of human 786-0 cells at 10 uM incubated for 48 hrs by sulforhodamine B assay; format: functional, cell-based; how it was run: as §1
# T47D = assay: Growth inhibition of human T47D cells at 10 uM incubated for 48 hrs by sulforhodamine B assay; format: functional, cell-based
# How it was run: (§2)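 NCI-60 single-dose screen at 10 µM for 48 h. Cells were grown in RPMI-1640 with 5% FBS and 2 mM L-glutamine and preincubated 24 h before compound. Time-zero plates were TCA-fixed at compound addition. After exposure, cells were TCA-fixed, stained with SRB and read at 515 nm. Percentage growth was calculated against time-zero and untreated-control absorbances.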
# Pseudomonas aeruginosa = assay: Antibacterial activity against Pseudomonas aeruginosa ATCC 27853 after 24 hrs by resazurin dye based microdilution assay; format: functional; settings: ATCC 27853, 24 h
# How it was run: (§3)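 MIC taken as the lowest concentration giving visible inhibition and/or by resazurin (1 mg/mL). Gentamicin was the control. Run in duplicate, repeated at least three times.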
# MOLT-4 = assay: Growth inhibition of human MOLT4 cells at 10 uM incubated for 48 hrs by sulforhodamine B assay; format: functional, cell-based
# How it was run: (§4)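 NCI 60-line panel, single 10 μM dose. Cells were grown in RPMI-1640 with 5% FBS and 2 mM L-glutamine and pre-incubated 24 h before compound addition (DMSO stock). Exposure was 48 h at 37 °C, 5% CO2. Cells were fixed with cold TCA (10% final), stained with 0.4% SRB, bound dye dissolved in 10 mM Tris base, A515 read. Growth was taken relative to time-zero and untreated control plates.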
# Klebsiella pneumoniae = assay: Antibacterial activity against carbapenemase positive Klebsiella pneumoniae BAA 1705 after 24 hrs by resazurin dye based microdilution assay; format: functional; settings: BAA 1705, 24 h; how it was run: as §3
# Neisseria gonorrhoeae = assay: Antibacterial activity against beta lactamase positive Neisseria gonorrhoeae ATCC 31426 by oxidase test; format: functional
# How it was run: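 Agar dilution MIC on GC agar with 1% isovitalex containing increasing compound concentrations. Plates inoculated with about 1×10^4 CFU (5 µL). MIC is the lowest concentration that inhibited growth, with growth confirmed by oxidase test. Run in duplicate, repeated at least three times.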
# HOP-62 = assay: Growth inhibition of human HOP62 cells at 10 uM incubated for 48 hrs by sulforhodamine B assay; format: functional, cell-based; how it was run: as §1
# Plasmodium falciparum = assay: Antiplasmodial activity against chloroquine-sensitive Plasmodium falciparum 3D7 assessed as reduction in parasitic LDH activity after 48 hrs by Malstat reagent based […] method; format: functional; settings: 3D7, 48 h
# How it was run: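 Unsynchronized P. falciparum 3D7 at 0.5% parasitemia and 1% hematocrit in RPMI with 3% Albumax II. Exposed to 100, 25, 6.25 and 1.56 µg/mL for 48 h at 37 °C under 90% N2/5% CO2/5% O2. After three freeze-thaw cycles, LDH measured with Malstat and NBT/PES, 1 h in the dark, read at 650 nm. IC50 by Probit; triplicate, ≥2 experiments.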
# Trypanosoma cruzi = assay: Antitrypanosomal activity against Trypanosoma cruzi Tulahuen intracellular amastigote harboring LacZ infected in human U937 cells after 72 hrs by CPRG/Nonidet reagent based spectrophotometric method; format: functional, cell-based; settings: U-937, 72 h
# How it was run: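 U-937 cells at 2.5 × 10^5 cells/mL in RPMI-1640 with 10% serum and 0.1 µg/mL PMA were infected with β-galactosidase-transfected Tulahuen epimastigotes at 5 parasites per cell. Infected cells were exposed to 50, 12.5, 3.125 and 0.78 µg/mL for 72 h. CPRG (100 uM) and 0.1% Nonidet P-40 were added for 3 h, read at 570 nm. EC50 by Probit. Triplicate, at least two experiments; benznidazole as reference.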
# Candida albicans [1] = assay: Growth inhibition of Candida albicans ATCC 10231 at 3.4 ug/ml incubated for 48 hrs under dark condition by broth microdilution method relative to control; format: functional; settings: ATCC 10231, 48 h, read-out: GI
# OVCAR-5 = assay: Growth inhibition of human OVCAR5 cells at 10 uM incubated for 48 hrs by sulforhodamine B assay; format: functional, cell-based; how it was run: as §4
# SNB-75 = assay: Growth inhibition of human SNB75 cells at 10 uM incubated for 48 hrs by sulforhodamine B assay; format: functional, cell-based; how it was run: as §2
# Malme-3M = assay: Growth inhibition of human MALME-3M cells at 10 uM incubated for 48 hrs by sulforhodamine B assay; format: functional, cell-based; how it was run: as §4
# SF-268 = assay: Growth inhibition of human SF268 cells at 10 uM incubated for 48 hrs by sulforhodamine B assay; format: functional, cell-based; how it was run: as §4
# Candida albicans [2] = assay: Growth inhibition of Candida albicans ATCC 10231 at 250 ug/ml incubated for 48 hrs under dark condition by broth microdilution method relative to control; format: functional; settings: ATCC 10231, 48 h, read-out: GI
# How it was run: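 CLSI M27-A3 broth microdilution in RPMI-1640, DMSO ≤1%. Inoculum 1-5 × 10^3 CFU/mL. Incubated 48 h at 30 °C, dark. % inhibition = 100 − (OD405 test − sterility control)/(OD405 growth control − sterility control), with growth and sterility control wells. Triplicate.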
# COLO 205 = assay: Growth inhibition of human COLO205 cells at 10 uM incubated for 48 hrs by sulforhodamine B assay; format: functional, cell-based; how it was run: as §1
# Candida albicans [3] = assay: Antifungal activity against Candida albicans ATCC 10231 incubated for 48 hrs under dark condition by broth microdilution method; format: functional; settings: ATCC 10231, 48 h
# How it was run: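 CLSI M27-A3 broth microdilution in RPMI-1640, DMSO ≤1%, compounds at 250-0.98 µg/mL final. Inoculum 1-5 × 10^3 CFU/mL. Incubated 48 h at 30 °C in a moist dark chamber, read at OD405. MIC80 and MIC50 taken from % inhibition dose-response curves (mean ± SEM, triplicate). Amphotericin B was the positive control.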
# MDA-MB-435 = assay: Growth inhibition of human MDA-MB-435 cells at 10 uM incubated for 48 hrs by sulforhodamine B assay; format: functional, cell-based; how it was run: as §4
# U-251 = assay: Growth inhibition of human U251 cells at 10 uM incubated for 48 hrs by sulforhodamine B assay; format: functional, cell-based; how it was run: as §2
# HL-60(TB) = assay: Growth inhibition of human HL-60(TB) cells at 10 uM incubated for 48 hrs by sulforhodamine B assay; format: functional, cell-based
# How it was run: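 NCI 60-line single-dose screen at 10 μM, 48 h. Cells in RPMI-1640 with 5% FBS and 2 mM L-glutamine at 37 °C, 5% CO2. Growth measured by TCA fixation and SRB staining (515 nm), relative to time-zero and untreated control wells.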
# SF-539 = assay: Growth inhibition of human SF539 cells at 10 uM incubated for 48 hrs by sulforhodamine B assay; format: functional, cell-based; how it was run: as §4
# K562 = assay: Growth inhibition of human K562 cells at 10 uM incubated for 48 hrs by sulforhodamine B assay; format: functional, cell-based; how it was run: as §4
# SK-MEL-28 = assay: Growth inhibition of human SK-MEL-28 cells at 10 uM incubated for 48 hrs by sulforhodamine B assay; format: functional, cell-based; how it was run: as §2
SMILES,growth inhibition (GI) (CCRF-CEM),growth inhibition (GI) (786-0),growth inhibition (GI) (T47D),MIC (Pseudomonas aeruginosa),growth inhibition (GI) (MOLT-4),MIC (Klebsiella pneumoniae),MIC (Neisseria gonorrhoeae),growth inhibition (GI) (HOP-62),EC50 (Plasmodium falciparum),EC50 (Trypanosoma cruzi),inhibition of growth at 3.4 µg/mL (Candida albicans [1]),growth inhibition (GI) (OVCAR-5),growth inhibition (GI) (SNB-75),growth inhibition (GI) (Malme-3M),growth inhibition (GI) (SF-268),inhibition of growth at 250 µg/mL (Candida albicans [2]),growth inhibition (GI) (COLO 205),MIC50 (Candida albicans [3]),MIC80 (Candida albicans [3]),growth inhibition (GI) (MDA-MB-435),also measured
Clc1ccc(C2=NN(c3ccccc3)C(c3cccc(Nc4ccnc5cc(Cl)ccc45)c3)C2)cc1 (stereo not given),inactive,inactive,inactive,> 1000 µg/mL,inactive,> 1000 µg/mL,> 1000 µg/mL,inactive,11.7 µg/mL,16.2 µg/mL,0%,inactive,inactive,inactive,inactive,19.8%,inactive,≥ 250 µg/mL,≥ 250 µg/mL,inactive,growth inhibition (GI) (U-251): inactive; growth inhibition (GI) (HL-60(TB)): inactive; growth inhibition (GI) (SF-539): inactive; growth inhibition (GI) (K562): inactive; growth inhibition (GI) (SK-MEL-28): inactive
Clc1ccc(C2=NN(c3cc(Cl)cc(Cl)c3)C(c3cccc(Nc4ccnc5cc(Cl)ccc45)c3)C2)cc1 (stereo not given),inactive,inactive,inactive,> 1000 µg/mL,inactive,> 1000 µg/mL,> 1000 µg/mL,inactive,11.3 µg/mL,19.1 µg/mL,1.64%,inactive,inactive,inactive,inactive,35%,inactive,≥ 250 µg/mL,≥ 250 µg/mL,inactive,growth inhibition (GI) (U-251): inactive; growth inhibition (GI) (HL-60(TB)): inactive; growth inhibition (GI) (SF-539): inactive; growth inhibition (GI) (K562): inactive; growth inhibition (GI) (SK-MEL-28): inactive
COc1cc(C(=O)/C=C/c2cccc(Nc3ccnc4cc(Cl)ccc34)c2)cc(OC)c1OC,Active,Active,Active,> 1000 µg/mL,Active,> 1000 µg/mL,> 1000 µg/mL,Active,14.1 µg/mL,1.09 µg/mL,1.24%,Active,Active,Active,Active,13.7%,Active,≥ 250 µg/mL,≥ 250 µg/mL,Active,growth inhibition (GI) (U-251): Active; growth inhibition (GI) (HL-60(TB)): Active; growth inhibition (GI) (SF-539): Active; growth inhibition (GI) (K562): Active; growth inhibition (GI) (SK-MEL-28): Active
COc1ccc(C(=O)/C=C/c2cccc(Nc3ccnc4cc(Cl)ccc34)c2)cc1,Active,Active,Active,> 1000 µg/mL,Active,> 1000 µg/mL,> 1000 µg/mL,Active,10.5 µg/mL,3.29 µg/mL,5.88%,Active,Active,Active,Active,59.6%,Active,250 µg/mL,≥ 250 µg/mL,Active,growth inhibition (GI) (U-251): Active; growth inhibition (GI) (HL-60(TB)): Active; growth inhibition (GI) (SF-539): Active; growth inhibition (GI) (K562): Active; growth inhibition (GI) (SK-MEL-28): Active
COc1ccc(C2=NN(c3ccc(Cl)cc3)C(c3cccc(Nc4ccnc5cc(Cl)ccc45)c3)C2)cc1 (stereo not given),inactive,inactive,inactive,> 1000 µg/mL,inactive,> 1000 µg/mL,> 1000 µg/mL,inactive,44.6 µg/mL,44.6 µg/mL,0%,inactive,inactive,inactive,inactive,3.08%,inactive,≥ 250 µg/mL,≥ 250 µg/mL,inactive,growth inhibition (GI) (U-251): inactive; growth inhibition (GI) (HL-60(TB)): inactive; growth inhibition (GI) (SF-539): inactive; growth inhibition (GI) (K562): inactive; growth inhibition (GI) (SK-MEL-28): inactive
O=CN1N=C(c2ccc(Cl)cc2)CC1c1cccc(Nc2ccnc3cc(Cl)ccc23)c1 (stereo not given),Active,Active,Active,> 1000 µg/mL,Active,> 1000 µg/mL,> 1000 µg/mL,Active,24.7 µg/mL,0.7 µg/mL,9.81%,Active,Active,Active,Active,67.5%,Active,250 µg/mL,≥ 250 µg/mL,Active,growth inhibition (GI) (U-251): Active; growth inhibition (GI) (HL-60(TB)): Active; growth inhibition (GI) (SF-539): Active; growth inhibition (GI) (K562): Active; growth inhibition (GI) (SK-MEL-28): Active
